Here are results for 16 compounds from ChEMBL document CHEMBL1133509, “Synthetic oleanane and ursane triterpenoids with modified rings A and C: a series of highly active inhibitors of nitric oxide production in mouse macrophages” (J Med Chem, 2000).

pIC50: −log10 of the molar value.

The first test is filed under the species Mus musculus. Kind of test: Inhibition of nitric oxide (NO) production induced by interferon-gamma (IFN-gamma) in mouse macrophages. It counts as functional. In outline:
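Primary peritoneal macrophages from female CD-1 mice (5–10 weeks), harvested four days after i.p. injection of 4% thioglycollate broth. Seeded at 2 × 10^5 cells/well and incubated 48 h with 20 ng/mL recombinant mouse IFN-γ plus compound in DMSO (final ≤0.1%), with DMSO controls. Nitrite in supernatant measured by Griess reaction at 550 nm in triplicate against sodium nitrite standard curve. IC50 is the average of two experiments.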
For `COC(=O)[C@]12CC[C@@H](C)[C@H](C)C1C1=CC(=O)[C@@H]3[C@@]4(C)C=CC(=O)C(C)(C)[C@@H]4CC[C@@]3(C)[C@]1(C)CC2` (stereo partly specified), the pIC50 (commonly the negative decadic logarithm of the IC50, by convention in mol/L) is 5.05.
Still for that read-out and setting: the same measure for `COC(=O)[C@]12CCC(C)(C)CC1C1C(=O)C=C3[C@@]4(C)C=CC(=O)C(C)(C)[C@@H]4CC[C@@]3(C)[C@]1(C)CC2` (stereo partly specified): 6.15; for `C[C@@H]1CC[C@]2(C(=O)O)CC[C@]3(C)C(=CC(=O)[C@@H]4[C@@]5(C)C=C(C#N)C(=O)C(C)(C)[C@@H]5CC[C@]43C)C2[C@H]1C` (stereo partly specified): 6.10.
Compound `COC(=O)[C@]12CC[C@@H](C)[C@H](C)C1C1=CC(=O)[C@@H]3[C@@]4(C)C=C(C#N)C(=O)C(C)(C)[C@@H]4CC[C@@]3(C)[C@]1(C)CC2` (stereo partly specified) showed a pIC50 of 7.00.
Take `CC1(C)CC[C@]2(C=O)CC[C@]3(C)C(=CC(=O)[C@@H]4[C@@]5(C)C=CC(=O)C(C)(C)[C@@H]5CC[C@]43C)C2C1` (stereo partly specified): the pIC50 was 5.42.
The same measure, in the same setting: the same measure for `COC(=O)[C@]12CCC(C)(C)CC1C1C(=O)C=C3[C@@]4(C)C=C(C(N)=O)C(=O)C(C)(C)[C@@H]4CC[C@@]3(C)[C@]1(C)CC2` (stereo partly specified): 7.00; for `CC(=O)OC[C@]12CCC(C)(C)CC1C1=CC(=O)[C@@H]3[C@@]4(C)C=CC(=O)C(C)(C)[C@@H]4CC[C@@]3(C)[C@]1(C)CC2` (stereo partly specified): under 4.40; for `COC(=O)[C@]12CCC(C)(C)CC1C1=CC(=O)[C@@H]3[C@@]4(C)C=CC(=O)C(C)(C)[C@@H]4CC[C@@]3(C)[C@]1(C)CC2` (stereo partly specified): 5.55.
The same measure, in the same setting: the same measure for `COC(=O)[C@]12CCC(C)(C)CC1C1C(=O)C=C3[C@@]4(C)C=C(C=O)C(=O)C(C)(C)[C@@H]4CC[C@@]3(C)[C@]1(C)CC2` (stereo partly specified): 7.00.
`COC(=O)[C@]12CCC(C)(C)CC1C1C(=O)C[C@@H]3[C@@]4(C)C=CC(=O)C(C)(C)[C@@H]4CC[C@@]3(C)[C@]1(C)CC2` (stereo partly specified) had a pIC50 of 4.85.
Still for that read-out and setting: the same measure for `CC1(C)CC[C@]2(CO)CC[C@]3(C)C(=CC(=O)[C@@H]4[C@@]5(C)C=CC(=O)C(C)(C)[C@@H]5CC[C@]43C)C2C1` (stereo partly specified): 5.52; for `CC1(C)CC[C@]2(C(=O)O)CC[C@]3(C)C(=CC(=O)[C@@H]4[C@@]5(C)C=CC(=O)C(C)(C)[C@@H]5CC[C@]43C)C2C1` (stereo partly specified): 5.96.
`COC(=O)[C@]12CCC(C)(C)CC1C1=CC[C@@H]3[C@@]4(C)C=CC(=O)C(C)(C)[C@@H]4CC[C@@]3(C)[C@]1(C)CC2` (stereo partly specified) gave a pIC50 of 4.51.

The species entered for the next test is Mus musculus. Kind of test: Evaluated for the inhibitory activity of (Nitric Oxide)NO production induced by interferon-gamma (IFN-gamma) in mouse macrophages( toxic to cells above 1 uM and is not active below 1 uM); Toxic. It counts as functional, cell-based.
With `C[C@@H]1CC[C@]2(C(=O)O)CC[C@]3(C)C(=CC[C@@H]4[C@@]5(C)CC[C@H](O)C(C)(C)[C@@H]5CC[C@]43C)C2[C@H]1C` (stereo partly specified), the IC50 entry is given as “Toxic”.
Still for that read-out and setting: the same measure for `COC(=O)C1=C[C@]2(C)C3=CC(=O)C4C5CC(C)(C)CC[C@]5(C(=O)OC)CC[C@@]4(C)[C@]3(C)CC[C@H]2C(C)(C)C1=O` (stereo partly specified): “Toxic”.

Another test is filed under the species Mus musculus. The experiment in a line: Evaluated for the inhibitory activity of (Nitric Oxide)NO production induced by interferon-gamma (IFN-gamma) in mouse macrophages(toxic to cells above 1 uM and is not active below 1 uM); Toxic. The test is classed as functional, cell-based.
With `COC(=O)[C@]12CCC(C)(C)CC1C1=CC[C@@H]3[C@@]4(C)C=C(C=O)C(=O)C(C)(C)[C@@H]4CC[C@@]3(C)[C@]1(C)CC2` (stereo partly specified), the IC50 result is on record as “Toxic”.
